# Published values collected from several papers.
# Compare with care: the assays were run in different laboratories.
# Target: Serine/threonine-protein kinase PAK 3 (PAK3, Homo sapiens, UniProt O75914)
SMILES,observed,mode,technique,tested at,measurement,value
O=C(Nc1cnn(-c2csc(C(=O)NC3COC3)c2)c1)Nc1c(F)cccc1Cl,enzyme activity,inhibitor,,5 µM,remaining activity,64.2%
Cn1cc(Cl)c2c(Oc3c(F)cc(Nc4cc(Cl)nc(N)n4)cc3F)ccnc21,cell-free assay,,competition with immobilised ligand,0.1 µM,remaining binding,100%
Clc1ccc(Nc2nnc(Cc3ccncc3)c3ccccc23)cc1,cell-free assay,,,0.5 µM,remaining signal,107%
Cc1nc(C2CCN(C(=O)c3ccc(OC(F)(F)F)cc3N)CC2)c2ncc(N3CCN(C)CC3)cc2n1,cell-free assay,,competition with immobilised ligand,1 µM,remaining binding,100%
Cc1ccc(Nc2nccc(N(C)c3ccc4c(C)n(C)nc4c3)n2)cc1S(N)(=O)=O,enzyme activity,inhibitor,,10 µM,inhibition,61%
COc1cc2ncnc(Nc3ccc(Oc4ccccc4)c(C)c3C)c2cc1OC,enzyme activity,inhibitor,,1 µM,inhibition,10%
CN1CC(Oc2cnc(C#N)cc2-c2ccn3nc(NC(=O)C4CC4)cc3c2)C1,enzyme activity,inhibitor,,1 µM,inhibition,-10%
COc1cc2ncnc(Nc3ccc(F)c(Cl)c3)c2cc1OCCCN1CCOCC1,cell-free assay,,,0.5 µM,remaining signal,106%
COc1cc(Cl)c(C(=O)N[C@@H](CN[C@H]2CC[C@@H](N)CC2)Cc2ccc(C#N)cc2)cc1-c1ccc(CN[C@H](C)c2ccc(C)cc2)o1,enzyme activity,inhibitor,,1 µM,remaining activity,101%
CNC(=O)c1cc(Oc2ccc(NC(=O)Nc3ccc(Cl)c(C(F)(F)F)c3)cc2)ccn1,enzyme activity,inhibitor,,10 µM,inhibition,74%
C[S+]([O-])c1ccc(-c2nc(-c3ccncc3)c(-c3ccc(F)cc3)[nH]2)cc1 (stereo not shown),cell-free assay,,,0.5 µM,remaining signal,102%
CN(C)CC#Cc1ccc(OCCCc2sc(N3CCc4cccc(C(=O)Nc5nc6ccccc6s5)c4C3)nc2C(=O)O)c(F)c1,cell-free assay,,competition with immobilised ligand,1 µM,remaining binding,97%
CCCS(=O)(=O)Nc1ccc(F)c(C(=O)c2c[nH]c3ncc(-c4ccc(Cl)cc4)cc23)c1F,enzyme activity,inhibitor,,1 µM,inhibition,< 20%
O=C(N[C@H]1CCCCC/C=C\C2C[C@@]2(C(=O)O)NC(=O)[C@@H]2C[C@@H](Oc3ccncc3)CN2C1=O)OC1CCCC1 (stereo partly shown),binding,,competition with immobilised ligand,1 µM,remaining binding,88%
CCCOc1ccc(OC)c(F)c1C(=O)c1ccc(C(=O)N[C@@H]2CNC[C@H]2NC(=O)c2ccc3[nH]ncc3c2)cc1,enzyme activity,inhibitor,,10 µM,remaining activity,51%
O=C(Nc1cccnn1)N1CC(C/C=C/c2cncc(Oc3ccc(C(F)(F)F)cn3)n2)C1,cell-free assay,,competition with immobilised ligand,1 µM,remaining binding,100%
Cc1ccc(C(=O)Nc2ccc(CN3CCN(C)CC3)c(C(F)(F)F)c2)cc1C#Cc1cnc2cccnn12,enzyme activity,inhibitor,,23.5 nM,remaining activity,3.6%
CC(C)CC(=O)N1CCc2nc(-c3ccc(Br)cc3)nc(N(C)Cc3ccccc3)c2C1,cell-free assay,,competition with immobilised ligand,0.1 µM,remaining binding,100%
COc1cc2c(Nc3ccc(Br)cc3F)ncnc2cc1OCC1CCN(C)CC1,cell-free assay,,,0.5 µM,remaining signal,103%
